The test system of assay [1] is Plasmodium falciparum. The experiment in a line: Gametocytocidal antimalarial activity against chloroquine-sensitive Plasmodium falciparum NF54 late gametocyte stage after 72 hrs by alamar blue assay. The assay is classed as functional, organism-based. As to conditions: NF54, 72 h. Summed up: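 Stage V gametocytes came from NF54 cultures kept at 37 °C in 5% O2, 5% CO2 and […]. Asexual stages were cleared with 5% sorbitol for four days from day 9, and gametocytes were purified on day 13 over NycoPrep 1.077. 30,000–50,000 gametocytes per well were incubated with drug for 72 h in low O2. AlamarBlue was then added for 24 h (ex 540/em 585 nm). IC50 from dose-response fit; two independent determinations in duplicate, ± S.E.M.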

The test system of assay [2] is Plasmodium falciparum. The assay is described as follows: Antimalarial activity against chloroquine-sensitive Plasmodium falciparum NF54 early gametocyte stage assessed as reduction in occurrence of gametocyte stages after 13 days at 0.76 uM by microscopy. The format is functional. On the set-up: scale not given: the % may be the effect or the level left. In outline: (§1)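 NF54 cultures at 0.75% parasitemia and 1% hematocrit were grown 13 days with or without drug in 24-well plates, humidified, at 37 °C under low oxygen. Plain or drug-supplemented medium was replaced on days 4, 6, 8 and 9-12. On day 13, asexual and sexual parasitaemia were counted on Giemsa-stained smears. Controls were untreated and 0.5% DMSO vehicle. Two independent experiments.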

Assay [3] concerns Plasmodium falciparum. The experiment in a line: Antimalarial activity against chloroquine-sensitive Plasmodium falciparum NF54 early gametocyte stage assessed as reduction in occurrence of asexual intraerythrocytic stages after 13 days at 0.76 uM by microscopy. The assay is classed as functional, organism-based. Summed up: as §1
In assay [4] the test system is Plasmodium falciparum. The assay is described as follows: Cytocidal antimalarial activity against chloroquine/mefloquine-resistant Plasmodium falciparum Dd2 intraerythrocytic stage. The assay is classed as functional. As to conditions: read-out: LD50 (the source's name). Summed up:
(§2)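 Killing of intraerythrocytic stages measured by a rapid cytocidal assay, per an earlier report. LD50 values are the mean of three replicate determinations ± S.E.M.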

Assay [5] concerns Plasmodium falciparum. The assay is described as follows: Cytocidal antimalarial activity against drug-sensitive Plasmodium falciparum HB3 intraerythrocytic stage. As to conditions: read-out: LD50 (the source's name). The format is functional. In outline: as §2
Assay [6] has as its system Plasmodium falciparum. The assay is described as follows: Antimalarial activity against chloroquine/mefloquine-resistant Plasmodium falciparum Dd2 intraerythrocytic stage after 72 hrs by SYBR green I dye based assay. The format is functional, organism-based. As to conditions: for IC50: Plasmodium falciparum, Dd2, 72 h.
For another assay, the system named is A2780. The experiment in a line: Cytotoxicity against human A2780 cells. The assay is classed as functional, cell-based.
The subject of assay [7] is Plasmodium falciparum. The assay is described as follows: Antimalarial activity against chloroquine-sensitive Plasmodium falciparum NF54 asexual stage after 72 hrs by alamar blue assay. The assay is classed as functional, organism-based. As to conditions: NF54, 72 h. (Resazurin is reduced to fluorescent resorufin, in cell work by metabolically active cells.)
In assay [8] the test system is Plasmodium falciparum. The experiment in a line: Antimalarial activity against chloroquine-sensitive Plasmodium falciparum NF54 early gametocyte stage assessed as reduction in occurrence of gametocyte stages after 13 days at 0.14 uM by microscopy. The format is functional, organism-based. In outline: as §1
Assay [9] concerns Plasmodium falciparum. The experiment in a line: Antimalarial activity against chloroquine-sensitive Plasmodium falciparum NF54 early gametocyte stage assessed as reduction in occurrence of asexual intraerythrocytic stages after 13 days at 0.14 uM by microscopy. The assay is classed as functional, organism-based. In outline: as §1

The source made the active and inactive calls. The calls are words filed in the database; no cut-off is given here.

On to `C[C@H]1[C@H](OC(=O)CCC(=O)O)O[C@@H]2O[C@@]3(C)CC[C@H]4[C@H](C)CC[C@@H]1[C@@]24OO3` [ARTESUNATE], for which the IC50 (as a rule, the concentration that gives 50% inhibition) in the assay with Plasmodium falciparum [1] came to 2300 nM.

In the case of `COc1c(C)c(O)c(C(C)=O)c(O)c1Cc1c(O)c(C(C)=O)c(O)c(CC=C(C)C)c1OC` [MALLOTOJAPONIN B], the Activity with Plasmodium falciparum [2] came to 80%. Moreover, the result in the assay with Plasmodium falciparum [3] was Active. Further, the LC50 in the assay with Plasmodium falciparum [4] stood at 6700 nM; in the assay with Plasmodium falciparum [5], 14600 nM. In the assay on Plasmodium falciparum [6], this compound displayed an IC100 of 44 µM. Besides, the IC50 with Plasmodium falciparum [6] is 750 nM; with A2780, 1100 nM.

Regarding `COc1c(CC=C(C)C)c(O)c(C(C)=O)c(O)c1Cc1c(O)c(C(C)=O)c(O)c(CC=C(C)C)c1OC` [MALLOTOJAPONIN C], the 50% inhibitory concentration (IC50) amounted to 70 nM in the assay on Plasmodium falciparum [7], 3600 nM in the assay on Plasmodium falciparum [1], 140 nM in the assay with Plasmodium falciparum [6] and 1300 nM in the assay on A2780. The outcome with Plasmodium falciparum [8] and in the assay on Plasmodium falciparum [9] was Active. Besides, the LC50 with Plasmodium falciparum [4] amounted to 800 nM; in the assay with Plasmodium falciparum [5] it was 810 nM. Moreover, the IC100 with Plasmodium falciparum [6] was determined as 39 µM.

(Values after ChEMBL document CHEMBL2331226, “Antiproliferative and antiplasmodial dimeric phloroglucinols from Mallotus oppositifolius from the Madagascar Dry Forest (1)” (J Nat Prod, 2013).)
